Hits are enriched below; roughly 3.8% of the tested compounds scored in any of these assays.
KCNQ1 pot = potentiators or activators of KCNQ1 channel, primary screen, cell-based, thallium flux, high-throughput; Potassium voltage-gated channel subfamily KQT member 1 (Homo sapiens), P51787; CHO-K1 KCNQ1, thallium flux FluxOR fluorescence; stronger effect = higher value; B-score at 10 µM; 0.35% of 310,000 active; AID 2648, 2010;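 active = fluorescence ratio B-score, a plate-corrected score, at least three library SD, with initial intensity B-score within 5 SD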
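Assay system: CHO-K1 cells stably expressing KCNQ1. Medium: assay buffer for compound exposure, DMSO matched across wells. Timing: 37 °C overnight plating, 90-min dark dye load, 20-min compound pretreatment. Signal: kinetic FluxOR fluorescence, 10 s baseline plus 110 s post-stimulus.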
KCNK9 inh = KCNK9 potassium channel inhibitors, primary screen, HEK293 cells, thallium flux | 1.2% of 310,000 active | Potassium channel subfamily K member 9 (Homo sapiens), Q9NPC2 | FluxOR thallium flux fluorescence; stronger effect = lower value | AID 488922, 2010 | B-score at 10 µM;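 active = ratio B-score over 3 SD below the library mean, with starting fluorescence within 5 SD of its mean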;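 note: negative B-score means less thallium flux so channel inhibition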
hERG protect = hERG rescue from dofetilide block, primary screen, cell-based, CHO-hERG, FluxOR thallium flux, dofetilide IC70; Voltage-gated inwardly rectifying potassium channel KCNH2 (Homo sapiens), Q12809; dofetilide IC70 present; activation (rescue from dofetilide block), less the hit threshold, % at 10 µM; 0.51% of 310,000 active; AID 1511, 2009;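 active = activation above the mean of controls blocked by dofetilide plus 5 SD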;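 note: thallium influx through hERG after potassium depolarization seen as dye fluorescence rise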
Target sequence (Q12809 whole entry, looked up): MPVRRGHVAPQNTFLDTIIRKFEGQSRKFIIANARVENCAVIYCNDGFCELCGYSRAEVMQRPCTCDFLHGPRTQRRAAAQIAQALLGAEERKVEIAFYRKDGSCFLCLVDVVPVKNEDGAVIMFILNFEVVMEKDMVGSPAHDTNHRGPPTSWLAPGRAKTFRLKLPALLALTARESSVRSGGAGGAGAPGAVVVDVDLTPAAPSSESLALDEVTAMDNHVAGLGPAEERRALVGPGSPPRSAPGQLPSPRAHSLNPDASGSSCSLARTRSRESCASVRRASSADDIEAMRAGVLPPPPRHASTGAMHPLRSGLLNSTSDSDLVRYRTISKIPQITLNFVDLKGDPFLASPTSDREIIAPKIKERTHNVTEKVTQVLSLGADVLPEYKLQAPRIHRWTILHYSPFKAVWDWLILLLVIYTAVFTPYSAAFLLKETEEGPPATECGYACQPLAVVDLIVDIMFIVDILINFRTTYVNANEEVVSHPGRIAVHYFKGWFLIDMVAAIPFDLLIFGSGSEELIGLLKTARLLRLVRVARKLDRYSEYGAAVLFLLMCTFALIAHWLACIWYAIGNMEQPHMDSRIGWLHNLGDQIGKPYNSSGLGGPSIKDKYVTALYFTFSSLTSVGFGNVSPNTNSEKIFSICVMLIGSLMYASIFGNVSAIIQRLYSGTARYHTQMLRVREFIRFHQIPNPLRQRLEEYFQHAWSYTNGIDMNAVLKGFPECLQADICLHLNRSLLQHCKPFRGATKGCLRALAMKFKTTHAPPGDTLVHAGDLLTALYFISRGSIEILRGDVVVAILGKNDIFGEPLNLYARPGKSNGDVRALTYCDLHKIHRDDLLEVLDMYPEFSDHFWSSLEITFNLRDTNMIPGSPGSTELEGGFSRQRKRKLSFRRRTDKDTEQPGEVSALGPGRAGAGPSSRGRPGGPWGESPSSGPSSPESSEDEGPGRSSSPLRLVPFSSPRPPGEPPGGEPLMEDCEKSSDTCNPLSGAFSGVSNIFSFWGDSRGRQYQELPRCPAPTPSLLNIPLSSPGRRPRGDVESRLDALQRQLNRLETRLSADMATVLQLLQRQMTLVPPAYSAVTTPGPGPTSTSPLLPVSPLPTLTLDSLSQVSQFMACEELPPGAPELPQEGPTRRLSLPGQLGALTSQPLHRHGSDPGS
Kir21 inh = inhibitors of mouse Kir2.1 inward-rectifier potassium channel; HEK293-Kir2.1, FluxOR thallium flux fluorescence; stronger effect = lower value; Inward rectifier potassium channel 2 (Mus musculus), P35561; B-score at 10 µM; 0.85% of 310,000 active; AID 1672, 2009;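 active = fluorescence ratio B-score at or below minus 3 SD of library scores, with starting-brightness B-score within 2 SD, cut at about -4.2 in these data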;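 note: channel flux triggered by added potassium and thallium sulfate stimulus; B-score of peak minus minimum fluorescence over baseline after thallium stimulus; more negative B-score means stronger Kir2.1 block with less thallium influx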
KCNK3 inh = human KCNK3 channel inhibitors, primary screen, CHO cells, FluxOR thallium flux, B-score; Potassium channel subfamily K member 3 (Homo sapiens), O14649; FluxOR fluorescence; stronger effect = lower value; B-score at 10 µM; 0.84% of 340,000 active; AID 602410, 2012;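 active = B-score under library mean minus 4 SD, starting fluorescence ratio at most library mean plus 5 SD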;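 note: more negative B-score means stronger inhibition of thallium flux through KCNK3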
KCNQ1 block = inhibitors of human KCNQ1 channel, primary screen, cell-based, thallium flux, high-throughput; Potassium voltage-gated channel subfamily KQT member 1 (Homo sapiens), P51787; CHO-K1 KCNQ1, FluxOR thallium flux fluorescence; stronger effect = higher value; B-score at 10 µM; 1.3% of 310,000 active; AID 2642, 2010;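 active = compounds whose thallium flux B-score, printed positive for inhibition, exceeds three library SD while starting fluorescence stays within three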;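 note: channel opened by potassium depolarization with thallium stimulus after 20 min compound exposure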
KCNK9 inh conf = KCNK9 potassium channel inhibitors, confirmation, HEK293 cells, thallium flux, duplicate; shares compounds with KCNK9 inh; FluxOR thallium flux fluorescence; inhibition, % at 10 µM; 43% of 4,900 active; AID 492992, 2010;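 active = thallium signal inhibited by more than 5 SD of the compound-free buffer control wells, on both duplicate plates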;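 note: 0% = assay buffer control wells without compound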
Kir21 sel = mouse Kir2.1 channel inhibition, confirmation, selectivity assay for KCNK9 modulator project, cell-based, HEK293, thallium flux; shares compounds with KCNK9 inh; Kir2.1 cells, FluxOR thallium flux fluorescence; inhibition, % at 10 µM; 4% of 4,900 active; AID 492993, 2010;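 active = thallium signal drop more than 5 SD beyond the mean of the no-compound control wells, seen in both duplicate plates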;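 note: signal is fluorescence rise after thallium addition divided by baseline fluorescence; plate controls were assay buffer only for no effect and full block by chlorpromazine control for full effect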
KCNK9 uninduced = thallium flux in non-induced HEK293 cells, confirmation, counter-screen for KCNK9 inhibitor project, cell-based, second counter screen, non-induced KCNK9-HEK293; shares compounds with KCNK9 inh; FluxOR thallium flux; inhibition, % at 10 µM; 40% of 4,900 active; AID 492997, 2010;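 active = thallium signal drop beyond 5 SD of the untreated control mean, on both duplicate plates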;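 note: plate controls were buffer only IC0 wells for no effect and SID17386958 at its maximal inhibitory level for full effect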
KCNK3 inh conf = retest of human KCNK3 channel inhibitors, confirmation, CHO cells, FluxOR thallium flux, triplicate | FluxOR fluorescence; 0% buffer, 100% carvedilol maximal block | AID 651638, 2012 | 99% of 2,400 active | shares compounds with KCNK3 inh | ratio percent of control, % at 10 µM;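 active = ratio percent of control, averaged over triplicates, above buffer control mean plus 5 SD, cut at about 64% in these data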;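 note: ratio is the fluorescence rise from min to max over baseline after thallium stimulus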
KCNK3 uninduced = thallium flux inhibition in non-induced cells, primary screen, counter-screen for KCNK3 inhibitor project, cell-based, non-induced KCNK3 line, FluxOR thallium, triplicate; shares compounds with KCNK3 inh; non-induced KCNK3 parental cells; stronger effect = lower value; thallium flux ratio (lower = more inhibition) at 10 µM; 40% of 2,400 active;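 active = thallium flux ratio, averaged over three wells, more than 5 SD below the buffer control mean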;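 note: host cells are CHO cells without KCNK3 induction; ratio is peak minus trough fluorescence over baseline then normalized to buffer controls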
* marks the source's active call; other numbers are inactive results; i = inactive; . = no result given; ! = not confirmed by another sample.

SMILES	KCNQ1 pot	KCNK9 inh	hERG protect	Kir21 inh	KCNK3 inh	KCNQ1 block	KCNK9 inh conf	Kir21 sel	KCNK9 uninduced	KCNK3 inh conf	KCNK3 uninduced
COc1ccc(NC(=O)CCS(=O)(=O)c2ccccc2Cl)cc1S(=O)(=O)Nc1ccc(Cl)cc1	i	i	-8	-0.02	i	i	.	.	.	.	.
CCCc1nc(SCC(=O)N2CCCc3ccccc32)c2c(=O)n(C)c(=O)n(C)c2n1	i	i	-26	-0.7	i	i	i	i	i	.	.
CNc1oc(/C=C/c2cccc(OC)c2)nc1C#N	i	i	-4	-1.9	i	i	.	.	.	.	.
COCC(C)n1c(SCc2ccc(OC)c(F)c2)nc2ccccc2c1=O (centres undefined)	i	-18*	-13	0.12	-11*	i	76%*	i	50%*	116*	i
Cc1ccc(C(=O)N/C(=C\c2ccccc2)C(=O)NCCN2CCOCC2)cc1	i	i	-2	0.01	i	i	.	.	.	.	.
CC(C)(C)OC(=O)NCCc1nnc(SCC(N)=O)o1	i	i	-20	1.1	i	i	.	.	.	.	.
Cc1ccc(C)c(N2CCN(C(=O)c3ccc(Cn4c(=O)[nH]c5ccccc5c4=O)cc3)CC2)c1	i	i	-12	-0.8	i	i	.	.	.	.	.
Cc1ccc(C(=O)NC(C)c2ccc(F)cc2)cc1 (centres undefined)	i	i	-4	-3.5	i	i	.	.	.	.	.
COc1ccc(NC(=O)N(CCc2ccccc2)Cc2cc3c(C)cc(C)cc3[nH]c2=O)cc1	i	i	-16	0.27	i	i	i	i	i	.	.
CC(CCc1ccco1)NC(=O)c1cc2c(-c3ccccc3F)nn(C)c2s1 (centres undefined)	i	-8.4*	-10	-1.2	-13*	i	28%*	i	i	120*	0.14*
C=CCn1c(SCC(=O)Nc2ccccc2)nc2scc(-c3cccs3)c2c1=O	i	-11*	-5	0.47	-9.5*	i	35%*	i	34%*	114*	i
CCN1CC2=C(OC(N)=C(C#N)C2c2cccs2)/C(=C\c2cccs2)C1 (centres undefined)	i	-8.7*	-8	-0.47	i	i	28%*	i	26%*	130*	0.12*
COc1ccc(C(=O)N(C)c2c(C)n(C)n(-c3ccccc3)c2=O)cc1OC	i	i	-2	0.28	i	i	.	.	.	.	.
Cc1cccc(Oc2nc(CN3CCOCC3)nc3sc4c(c23)CCCC4)c1	i	i	-16	-0.61	i	i	i	i	i	.	.
COc1ccc(/C=N\NC(=O)c2sccc2C)cc1Cn1nc(C)cc1C	i	-8.2*	-15	-0.07	-8.8*	i	i	i	i	88*	i
COCC(C)n1c(SCc2ccc(C(=O)OC)cc2)nc2ccccc2c1=O (centres undefined)	i	-16*	-9	0.57	-12*	i	62%*	i	38%*	125*	0.14*

Bioassay records deposited in PubChem by Johns Hopkins Ion Channel Center.
